Data published in ChEMBL document CHEMBL1126632, “Synthesis and dopamine antagonist activity of 2-thioether derivatives of the ergoline ring system” (J Med Chem, 1993).

Experiments:
Format in all cases: functional
Rattus norvegicus [1] = experiment: Conditioned avoidance response in rats after oral administration
Method in brief: (§1)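 Wistar rats (120-130 g) trained in a shuttle box to cross on a 5-s buzzer; failure within 1 s after the buzzer gave a mild shock. Only well-conditioned animals were used, in groups of five, dosed orally 1 h 50 min before testing. After 10-min habituation they were tested for 20 min. Blockade = shocks received as % of stimuli; EDmin reported.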

Mus musculus = experiment: Tested for the apomorphine climbing behavior in mice after oral administration
Method in brief: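 Female TO mice (20-25 g), groups of eight, dosed orally with compound or vehicle, then habituated 60 min in wire-mesh cylinders. Apomorphine 2.5 mg/kg sc given; from 10 min later, climbing scored 0-4 (paws on cage) at 5-min intervals for 20 min.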

Rattus norvegicus [2] = experiment: Percent change in serum prolactin in adult male Dawley rats after intraperitoneal administration.
Method in brief: (§2)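 Adult male Sprague-Dawley rats, groups of 10, given compound in 0.5% lactic acid or vehicle ip 2 h before decapitation. Trunk blood clotted at 4 °C and centrifuged. Serum prolactin measured by NIAMDD radioimmunoassay kit against rat prolactin reference NIAMDD-RP-1. Result expressed as % change from controls run in the same experiment. Means compared by Student's test.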

Rattus norvegicus [3] = experiment: Compound was tested for the Conditioned avoidance response (CAR) in rats after oral administration; ip administration
Rattus norvegicus [4] = experiment: Compound was tested for the presence of catalepsy (CAT) in rats after oral administration; ip administration
Rattus norvegicus [5] = experiment: Tested for the amphetamine induced stereotyped behavior in rats after oral administration
Method in brief: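 Wistar rats, groups of eight, given d-amphetamine sulfate 10 mg/kg ip 1 h after test compound. Stereotypy scored 1-8 at eight time points up to 4 h, and the group mean taken at each time. EDmin = lowest dose reducing stereotypy by more than 25% versus amphetamine-treated controls.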

Rattus norvegicus [6] = experiment: Tested for the presence of catalepsy(CAT) in rats after oral administration
Method in brief: (§3)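 Wistar rats (180-190 g), groups of eight, compound given orally in distilled water or 0.5% carboxymethyl cellulose. Front paws placed on a 1.5 cm rod 7 cm high at 0.5, 1, 1.5, 2, 3, 4 and 5 h; time held recorded up to 20 min and scored 0-5. Maximum score per animal summed (group maximum 40); EDmin = lowest dose exceeding a threshold score.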

Rattus norvegicus [7] = organism: Rattus norvegicus; experiment: Compound was tested for the Conditioned avoidance response (CAR) in rats; method in brief: as §1
Rattus norvegicus [8] = experiment: % change in serum prolactin in adult male Dawley rats after intraperitoneal administration.; method in brief: as §2
Rattus norvegicus [9] = experiment: Compound was tested for the presence of catalepsy (CAT) in rats after oral administration; method in brief: as §3
Rattus norvegicus [10] = organism: Rattus norvegicus; experiment: Compound was tested for the % change in serum prolactin in adult male Dawley rats.(not significant); method in brief: as §2

**Q.** `C[C@@H]1C[C@@H]2c3cccc4[nH]cc(c34)C[C@H]2N(C)C1` was tested. Which EDmin (Rattus norvegicus [1]) did it give?
**A.** The EDmin was greater than 40 mg/kg.

**Q.** Which EDmin (Mus musculus) does the source give for `CSc1[nH]c2cc(O)cc3c2c1C[C@@H]1[C@@H]3C=C(C)CN1C` here?
**A.** Its EDmin is 25 mg/kg.

**Q.** What about the Change (Rattus norvegicus [2]) of the same compound?
**A.** Its Change is -50%.

**Q.** And the EDmin (Rattus norvegicus [3])?
**A.** The EDmin was 25 mg/kg.

**Q.** And the EDmin (Rattus norvegicus [4])?
**A.** Its EDmin is 25 mg/kg.

**Q.** What does the source list for `CSc1[nH]c2cccc3c2c1C[C@@H]1[C@@H]3C[C@@H](C)CN1C`?
**A.** EDmin (Mus musculus): 40 mg/kg; EDmin (Rattus norvegicus [5]): 5 mg/kg; EDmin (Rattus norvegicus [6]): 20 mg/kg; Change (Rattus norvegicus [2]): 570%; EDmin (Rattus norvegicus [1]): 5 mg/kg

**Q.** With `CCSc1[nH]c2cccc3c2c1C[C@@H]1[C@@H]3C=C(C)CN1C` as the compound, how does the EDmin (Mus musculus) read?
**A.** The EDmin was greater than 100 mg/kg.

**Q.** And the EDmin (Rattus norvegicus [6])?
**A.** Its EDmin is 40 mg/kg.

**Q.** And the Change (Rattus norvegicus [2])?
**A.** The Change was 67%.

**Q.** And the EDmin (Rattus norvegicus [1])?
**A.** The EDmin was 25 mg/kg.

**Q.** `CSc1[nH]c2cccc3c2c1C[C@@H]1[C@@H]3C=C(CO)CN1C` was tested. Which EDmin (Mus musculus) did it give?
**A.** The EDmin was greater than 25 mg/kg.

**Q.** And the Change (Rattus norvegicus [2])?
**A.** The Change was 481%.

**Q.** What about the EDmin (Rattus norvegicus [3]) of the same compound?
**A.** The EDmin was 6 mg/kg.

**Q.** And the EDmin (Rattus norvegicus [4])?
**A.** The EDmin was 12.5 mg/kg.

**Q.** With `CSc1[nH]c2cccc3c2c1C[C@@H]1[C@@H]3C[C@H](C)CN1C` as the compound, how does the EDmin (Mus musculus) read?
**A.** Its EDmin is greater than 25 mg/kg.

**Q.** What about the Change (Rattus norvegicus [2]) of the same compound?
**A.** The Change was 63%.

**Q.** And the EDmin (Rattus norvegicus [1])?
**A.** Its EDmin is 40 mg/kg.

**Q.** Which EDmin (Mus musculus) does the source give for `CCN1CC(C)=C[C@@H]2c3cccc4[nH]c(SC)c(c34)C[C@H]21` here?
**A.** Its EDmin is 100 mg/kg.

**Q.** And the Change (Rattus norvegicus [2])?
**A.** Its Change is -65%.

**Q.** What about the EDmin (Rattus norvegicus [1]) of the same compound?
**A.** Its EDmin is 25 mg/kg.

**Q.** How did the EDmin (Mus musculus) turn out when `CC1=C[C@@H]2c3cccc4[nH]c(Sc5ccccc5)c(c34)C[C@H]2N(C)C1` was run?
**A.** The EDmin was 25 mg/kg.

**Q.** What about the EDmin (Rattus norvegicus [5]) of the same compound?
**A.** Its EDmin is 20 mg/kg.

**Q.** And the EDmin (Rattus norvegicus [6])?
**A.** The EDmin was 10 mg/kg.

**Q.** And the Change (Rattus norvegicus [2])?
**A.** The Change was 141%.

**Q.** What about the EDmin (Rattus norvegicus [1]) of the same compound?
**A.** Its EDmin is 2.5 mg/kg.

**Q.** Which results are given for `CCCSc1[nH]c2cccc3c2c1C[C@@H]1[C@@H]3C[C@@H](C)CN1C`?
**A.** Change (Rattus norvegicus [2]): 76%; EDmin (Rattus norvegicus [1]): >50 mg/kg

**Q.** `CC1=C[C@@H]2c3cccc4[nH]c([S+](C)[O-])c(c34)C[C@H]2N(C)C1` (stereo partly specified) was tested. Which EDmin (Mus musculus) did it give?
**A.** The EDmin was greater than 100 mg/kg.

**Q.** And the Change (Rattus norvegicus [2])?
**A.** The Change was 98%.

**Q.** And the EDmin (Rattus norvegicus [1])?
**A.** Its EDmin is greater than 50 mg/kg.

**Q.** For `CC1=C[C@@H]2c3cccc4[nH]c(SC(C)C)c(c34)C[C@H]2N(C)C1`, which EDmin (Rattus norvegicus [5]) is on record?
**A.** The EDmin was 10 mg/kg.

**Q.** What about the Change (Rattus norvegicus [2]) of the same compound?
**A.** Its Change is 132%.

**Q.** What about the EDmin (Rattus norvegicus [1]) of the same compound?
**A.** Its EDmin is 10 mg/kg.

**Q.** And the EDmin (Rattus norvegicus [7])?
**A.** Its EDmin is 2.5 mg/kg.

**Q.** With `CCCCCCSc1[nH]c2cccc3c2c1C[C@@H]1[C@@H]3C=C(C)CN1C` as the compound, how does the EDmin (Mus musculus) read?
**A.** The EDmin was greater than 100 mg/kg.

**Q.** And the Change (Rattus norvegicus [2])?
**A.** The Change was -4%.

**Q.** And the EDmin (Rattus norvegicus [1])?
**A.** Its EDmin is 50 mg/kg.

**Q.** Which EDmin (Mus musculus) does the source give for `CC1=C[C@@H]2c3cccc4[nH]c(Sc5ccc(Cl)cc5)c(c34)C[C@H]2N(C)C1` here?
**A.** The EDmin was greater than 100 mg/kg.

**Q.** What about the EDmin (Rattus norvegicus [1]) of the same compound?
**A.** Its EDmin is 100 mg/kg.

**Q.** What does the source list for `CC1=C[C@@H]2c3cccc4[nH]c(S(C)(=O)=O)c(c34)C[C@H]2N(C)C1`?
**A.** EDmin (Mus musculus): >100 mg/kg; Change (Rattus norvegicus [8]): 30%; EDmin (Rattus norvegicus [1]): >50 mg/kg

**Q.** `CCCN1CC(C)=C[C@@H]2c3cccc4[nH]c(SC)c(c34)C[C@H]21` was tested. Which EDmin (Mus musculus) did it give?
**A.** The EDmin was greater than 50 mg/kg.

**Q.** And the Change (Rattus norvegicus [2])?
**A.** The Change was -74%.

**Q.** Which results are given for `COc1ccc(Sc2[nH]c3cccc4c3c2C[C@@H]2[C@@H]4C=C(C)CN2C)cc1`?
**A.** EDmin (Mus musculus): >100 mg/kg; Change (Rattus norvegicus [8]): 31%; EDmin (Rattus norvegicus [1]): >80 mg/kg

**Q.** Which EDmin (Rattus norvegicus [1]) does the source give for `C[C@H]1C[C@@H]2c3cccc4[nH]cc(c34)C[C@H]2N(C)C1` here?
**A.** Its EDmin is greater than 50 mg/kg.

**Q.** For `CCCSc1[nH]c2cccc3c2c1C[C@@H]1[C@@H]3C=C(C)CN1C`, which EDmin (Mus musculus) is on record?
**A.** The EDmin was greater than 50 mg/kg.

**Q.** For `C[C@H]1C[C@@H]2c3cccc4[nH]c(Sc5ccccc5)c(c34)C[C@H]2N(C)C1`, which EDmin (Mus musculus) is on record?
**A.** Its EDmin is greater than 50 mg/kg.

**Q.** And the Change (Rattus norvegicus [2])?
**A.** Its Change is 15%.

**Q.** What about the EDmin (Rattus norvegicus [1]) of the same compound?
**A.** Its EDmin is greater than 50 mg/kg.

**Q.** `CSc1c2c3c(cccc3n1CO)[C@H]1C=C(C)CN(C)[C@@H]1C2` was tested. Which EDmin (Rattus norvegicus [9]) did it give?
**A.** Its EDmin is 80 mg/kg.

**Q.** What about the EDmin (Mus musculus) of the same compound?
**A.** Its EDmin is greater than 100 mg/kg.

**Q.** What about the Change (Rattus norvegicus [2]) of the same compound?
**A.** The Change was 91%.

**Q.** And the EDmin (Rattus norvegicus [1])?
**A.** Its EDmin is 20 mg/kg.

**Q.** What does the source list for `CSc1[nH]c2cccc3c2c1C[C@H]1NCC(C)=C[C@H]31`?
**A.** EDmin (Mus musculus): 50 mg/kg; Change (Rattus norvegicus [8]): 24%; EDmin (Rattus norvegicus [1]): >50 mg/kg

**Q.** With `CSc1[nH]c2cccc3c2c1C[C@@H]1[C@@H]3C=C(C)CN1C` as the compound, how does the EDmin (Mus musculus) read?
**A.** The EDmin was 50 mg/kg.

**Q.** What about the EDmin (Rattus norvegicus [5]) of the same compound?
**A.** Its EDmin is 5 mg/kg.

**Q.** And the EDmin (Rattus norvegicus [6])?
**A.** Its EDmin is 10 mg/kg.

**Q.** What about the Change (Rattus norvegicus [2]) of the same compound?
**A.** Its Change is 532%.

**Q.** And the EDmin (Rattus norvegicus [1])?
**A.** Its EDmin is 2.5 mg/kg.

**Q.** With `CCCN1C[C@H](C)C[C@@H]2c3cccc4[nH]c(SC)c(c34)C[C@H]21` as the compound, how does the EDmin (Rattus norvegicus [1]) read?
**A.** The EDmin was greater than 50 mg/kg.

**Q.** With `CSc1c2c3c(cccc3n1C)[C@H]1C=C(C)CN(C)[C@@H]1C2` as the compound, how does the EDmin (Mus musculus) read?
**A.** Its EDmin is 100 mg/kg.

**Q.** What about the Change (Rattus norvegicus [10]) of the same compound?
**A.** Its Change is -23%.

**Q.** And the EDmin (Rattus norvegicus [1])?
**A.** The EDmin was 100 mg/kg.

**Q.** `CC1=C[C@@H]2c3cccc4[nH]c(SCc5ccccc5)c(c34)C[C@H]2N(C)C1` was tested. Which EDmin (Mus musculus) did it give?
**A.** Its EDmin is 100 mg/kg.

**Q.** What about the EDmin (Rattus norvegicus [6]) of the same compound?
**A.** Its EDmin is 80 mg/kg.

**Q.** And the Change (Rattus norvegicus [8])?
**A.** The Change was -9%.

**Q.** What about the EDmin (Rattus norvegicus [1]) of the same compound?
**A.** Its EDmin is 25 mg/kg.

**Q.** What does the source list for `C[C@@H]1C[C@@H]2c3cccc4[nH]c(Sc5ccccc5)c(c34)C[C@H]2N(C)C1`?
**A.** EDmin (Rattus norvegicus [5]): 20 mg/kg; Change (Rattus norvegicus [2]): 106%; EDmin (Rattus norvegicus [1]): 20 mg/kg; EDmin (Rattus norvegicus [7]): 10 mg/kg

**Q.** Which results are given for `CN(C)CCCN1c2ccccc2Sc2ccc(Cl)cc21` [CHLORPROMAZINE]?
**A.** EDmin (Rattus norvegicus [9]): 10 mg/kg; EDmin (Rattus norvegicus [1]): 10 mg/kg

**Q.** Which EDmin (Rattus norvegicus [9]) does the source give for `CN1CCN(C2=Nc3cc(Cl)ccc3Nc3ccccc32)CC1` [CLOZAPINE] here?
**A.** Its EDmin is 80 mg/kg.

**Q.** What about the EDmin (Mus musculus) of the same compound?
**A.** Its EDmin is 20 mg/kg.

**Q.** What about the EDmin (Rattus norvegicus [5]) of the same compound?
**A.** The EDmin was 40 mg/kg.

**Q.** What about the Change (Rattus norvegicus [2]) of the same compound?
**A.** Its Change is 1.6%.

**Q.** What about the EDmin (Rattus norvegicus [1]) of the same compound?
**A.** Its EDmin is 30 mg/kg.

**Q.** What does the source list for `O=C(CCCN1CCC(O)(c2ccc(Cl)cc2)CC1)c1ccc(F)cc1` [HALOPERIDOL]?
**A.** EDmin (Rattus norvegicus [9]): 0.5 mg/kg; EDmin (Mus musculus): 1 mg/kg; Change (Rattus norvegicus [2]): 1413%; EDmin (Rattus norvegicus [1]): 0.5 mg/kg
